Experimental data: ChEMBL document CHEMBL5058577, “EUbOPEN Chemogenomics Library 2 (Multiplex)” (2022)

Tested on: HEK-293T
Assay: Multiplex assay against HEK293T
Type: toxicity, cell-based
Details: human
Summary of the method: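 Live cells carried four stains from seeding: Hoechst33342, BioTracker Green Microtubule Cytoskeleton Dye, MitoTracker Red and Annexin V Alexa Fluor 680. They were imaged on a CQ1 microscope at 37°C and 5% CO2 after compound addition. Using CellPathfinder machine-learning gating, cells were split into Hoechst high-intensity objects or normal cells, normal cells into healthy, pyknosed or fragmented nuclei, and pyknosed cells into mitotic or apoptotic; tubulin, mitochondrial-mass and membrane-permeability phenotypes are per cents of healthy-nucleus cells.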

[1] = 12 h, 1 µM, compound concentration 1 uM, replicate 1
[2] = 12 h, 1 µM, compound concentration 1 uM, replicate 2
[3] = 12 h, 10 µM, compound concentration 10 uM, replicate 1
[4] = 12 h, 10 µM, compound concentration 10 uM, replicate 2
[5] = 24 h, 1 µM, compound concentration 1 uM, replicate 1
[6] = 24 h, 1 µM, compound concentration 1 uM, replicate 2
[7] = 24 h, 10 µM, compound concentration 10 uM, replicate 1
[8] = 24 h, 10 µM, compound concentration 10 uM, replicate 2
[9] = 48 h, 1 µM, compound concentration 1 uM, replicate 1
[10] = 48 h, 1 µM, compound concentration 1 uM, replicate 2
[11] = 48 h, 10 µM, compound concentration 10 uM, replicate 1
[12] = 48 h, 10 µM, compound concentration 10 uM, replicate 2

## Cc1nn(C)c2nc(NNC(=O)Nc3cc(Cl)nc(Cl)c3)cc(C(C)C)c12
[1]
  Population Apoptotic (%): 27%
  Population Fragmented Nuclei (%): 5%
  Population Healthy Nuclei (%): 77%
  Population Hoechst High Intensity Objects (%): 5%
  Population Membrane Permeable-Phenotype (%): 0%
  Population Mitochondria Different-Phenotype (%): 37%
  Population Mitotic Cells (%): 72%
  Population Normal (%): 94%
  Population Pyknosed Nuclei (%): 16%
  Population Tubulin-Different-Phenotype (%): 26%
  Total Cell Count: 467
[2]
  Population Apoptotic (%): 40%
  Population Healthy Nuclei (%): 81%
  Population Hoechst High Intensity Objects (%): 2%
  Population Mitochondria Different-Phenotype (%): 59%
  Population Mitotic Cells (%): 60%
  Population Normal (%): 97%
  Population Pyknosed Nuclei (%): 13%
  Population Tubulin-Different-Phenotype (%): 25%
  Total Cell Count: 383
[3]
  Population Apoptotic (%): 55%
  Population Fragmented Nuclei (%): 5%
  Population Healthy Nuclei (%): 61%
  Population Hoechst High Intensity Objects (%): 12%
  Population Membrane Permeable-Phenotype (%): 1%
  Population Mitochondria Different-Phenotype (%): 79%
  Population Mitotic Cells (%): 44%
  Population Normal (%): 88%
  Population Pyknosed Nuclei (%): 32%
  Population Tubulin-Different-Phenotype (%): 80%
  Total Cell Count: 300
[4]
  Population Apoptotic (%): 46%
  Population Fragmented Nuclei (%): 4%
  Population Healthy Nuclei (%): 74%
  Population Hoechst High Intensity Objects (%): 3%
  Population Mitochondria Different-Phenotype (%): 84%
  Population Mitotic Cells (%): 53%
  Population Normal (%): 96%
  Population Pyknosed Nuclei (%): 21%
  Population Tubulin-Different-Phenotype (%): 75%
  Total Cell Count: 396
[5]
  Population Apoptotic (%): 31%
  Population Fragmented Nuclei (%): 9%
  Population Healthy Nuclei (%): 78%
  Population Hoechst High Intensity Objects (%): 3%
  Population Membrane Permeable-Phenotype (%): 0%
  Population Mitochondria Different-Phenotype (%): 27%
  Population Mitotic Cells (%): 68%
  Population Normal (%): 96%
  Population Pyknosed Nuclei (%): 11%
  Population Tubulin-Different-Phenotype (%): 20%
  Total Cell Count: 608
[6]
  Population Fragmented Nuclei (%): 6%
  Population Healthy Nuclei (%): 82%
  Population Hoechst High Intensity Objects (%): 1%
  Population Mitochondria Different-Phenotype (%): 37%
  Population Normal (%): 98%
  Population Tubulin-Different-Phenotype (%): 19%
  Total Cell Count: 512
[7]
  Population Apoptotic (%): 59%
  Population Fragmented Nuclei (%): 10%
  Population Healthy Nuclei (%): 66%
  Population Hoechst High Intensity Objects (%): 5%
  Population Membrane Permeable-Phenotype (%): 0%
  Population Mitochondria Different-Phenotype (%): 78%
  Population Mitotic Cells (%): 40%
  Population Normal (%): 94%
  Population Pyknosed Nuclei (%): 22%
  Population Tubulin-Different-Phenotype (%): 74%
  Total Cell Count: 321
[8]
  Population Apoptotic (%): 55%
  Population Fragmented Nuclei (%): 5%
  Population Healthy Nuclei (%): 78%
  Population Mitochondria Different-Phenotype (%): 80%
  Population Mitotic Cells (%): 44%
  Population Normal (%): 95%
  Population Pyknosed Nuclei (%): 16%
  Population Tubulin-Different-Phenotype (%): 69%
  Total Cell Count: 440
[9]
  Population Apoptotic (%): 27%
  Population Fragmented Nuclei (%): 12%
  Population Healthy Nuclei (%): 78%
  Population Hoechst High Intensity Objects (%): 3%
  Population Membrane Permeable-Phenotype (%): 1%
  Population Mitochondria Different-Phenotype (%): 17%
  Population Mitotic Cells (%): 72%
  Population Normal (%): 96%
  Population Pyknosed Nuclei (%): 9%
  Population Tubulin-Different-Phenotype (%): 16%
  Total Cell Count: 912
[10]
  Population Apoptotic (%): 18%
  Population Fragmented Nuclei (%): 13%
  Population Healthy Nuclei (%): 81%
  Population Hoechst High Intensity Objects (%): 2%
  Population Mitochondria Different-Phenotype (%): 25%
  Population Mitotic Cells (%): 81%
  Population Normal (%): 97%
  Population Pyknosed Nuclei (%): 5%
  Population Tubulin-Different-Phenotype (%): 19%
  Total Cell Count: 748
[11]
  Population Apoptotic (%): 62%
  Population Fragmented Nuclei (%): 9%
  Population Healthy Nuclei (%): 72%
  Population Hoechst High Intensity Objects (%): 3%
  Population Membrane Permeable-Phenotype (%): 0%
  Population Mitochondria Different-Phenotype (%): 82%
  Population Mitotic Cells (%): 37%
  Population Normal (%): 96%
  Population Pyknosed Nuclei (%): 18%
  Population Tubulin-Different-Phenotype (%): 78%
  Total Cell Count: 387
[12]
  Population Apoptotic (%): 45%
  Population Healthy Nuclei (%): 79%
  Population Hoechst High Intensity Objects (%): 4%
  Population Mitochondria Different-Phenotype (%): 71%
  Population Mitotic Cells (%): 55%
  Population Normal (%): 95%
  Population Pyknosed Nuclei (%): 10%
  Population Tubulin-Different-Phenotype (%): 63%
  Total Cell Count: 593

## CN1CCN(c2ccc(Nc3c4ccccc4nc4ccccc34)cc2)CC1.Cl.Cl.O
[1]
  Population Apoptotic (%): 42%
  Population Fragmented Nuclei (%): 7%
  Population Healthy Nuclei (%): 81%
  Population Hoechst High Intensity Objects (%): 3%
  Population Membrane Permeable-Phenotype (%): 0%
  Population Mitochondria Different-Phenotype (%): 50%
  Population Mitotic Cells (%): 57%
  Population Normal (%): 96%
  Population Pyknosed Nuclei (%): 11%
  Population Tubulin-Different-Phenotype (%): 28%
  Total Cell Count: 411
[2]
  Population Apoptotic (%): 55%
  Population Fragmented Nuclei (%): 4%
  Population Healthy Nuclei (%): 90%
  Population Hoechst High Intensity Objects (%): 1%
  Population Mitochondria Different-Phenotype (%): 59%
  Population Mitotic Cells (%): 45%
  Population Normal (%): 98%
  Population Pyknosed Nuclei (%): 5%
  Population Tubulin-Different-Phenotype (%): 20%
  Total Cell Count: 364
[3]
  Population Apoptotic (%): 100%
  Population Fragmented Nuclei (%): 24%
  Population Healthy Nuclei (%): 74%
  Population Hoechst High Intensity Objects (%): 1%
  Population Membrane Permeable-Phenotype (%): 0%
  Population Mitochondria Different-Phenotype (%): 99%
  Population Mitotic Cells (%): 0%
  Population Normal (%): 98%
  Population Pyknosed Nuclei (%): 1%
  Population Tubulin-Different-Phenotype (%): 97%
  Total Cell Count: 234
[4]
  Population Fragmented Nuclei (%): 40%
  Population Healthy Nuclei (%): 58%
  Population Hoechst High Intensity Objects (%): 0%
  Population Mitochondria Different-Phenotype (%): 100%
  Population Normal (%): 99%
  Population Tubulin-Different-Phenotype (%): 92%
  Total Cell Count: 194
[5]
  Population Apoptotic (%): 42%
  Population Fragmented Nuclei (%): 9%
  Population Healthy Nuclei (%): 84%
  Population Hoechst High Intensity Objects (%): 2%
  Population Membrane Permeable-Phenotype (%): 0%
  Population Mitochondria Different-Phenotype (%): 40%
  Population Mitotic Cells (%): 57%
  Population Normal (%): 97%
  Population Pyknosed Nuclei (%): 5%
  Population Tubulin-Different-Phenotype (%): 14%
  Total Cell Count: 455
[6]
  Population Apoptotic (%): 46%
  Population Healthy Nuclei (%): 86%
  Population Hoechst High Intensity Objects (%): 0%
  Population Mitochondria Different-Phenotype (%): 44%
  Population Mitotic Cells (%): 53%
  Population Normal (%): 99%
  Population Pyknosed Nuclei (%): 4%
  Population Tubulin-Different-Phenotype (%): 12%
  Total Cell Count: 362
[7]
  Population Apoptotic (%): 100%
  Population Fragmented Nuclei (%): 28%
  Population Healthy Nuclei (%): 69%
  Population Hoechst High Intensity Objects (%): 2%
  Population Membrane Permeable-Phenotype (%): 0%
  Population Mitochondria Different-Phenotype (%): 100%
  Population Mitotic Cells (%): 0%
  Population Normal (%): 97%
  Population Pyknosed Nuclei (%): 2%
  Population Tubulin-Different-Phenotype (%): 92%
  Total Cell Count: 247
[8]
  Population Fragmented Nuclei (%): 45%
  Population Healthy Nuclei (%): 53%
  Population Hoechst High Intensity Objects (%): 0%
  Population Normal (%): 99%
  Population Pyknosed Nuclei (%): 0%
  Population Tubulin-Different-Phenotype (%): 91%
  Total Cell Count: 206
[9]
  Population Apoptotic (%): 45%
  Population Fragmented Nuclei (%): 11%
  Population Healthy Nuclei (%): 82%
  Population Hoechst High Intensity Objects (%): 3%
  Population Membrane Permeable-Phenotype (%): 0%
  Population Mitochondria Different-Phenotype (%): 30%
  Population Mitotic Cells (%): 54%
  Population Normal (%): 96%
  Population Pyknosed Nuclei (%): 6%
  Population Tubulin-Different-Phenotype (%): 16%
  Total Cell Count: 581
[10]
  Population Apoptotic (%): 60%
  Population Fragmented Nuclei (%): 10%
  Population Healthy Nuclei (%): 85%
  Population Hoechst High Intensity Objects (%): 1%
  Population Mitochondria Different-Phenotype (%): 36%
  Population Mitotic Cells (%): 40%
  Population Normal (%): 98%
  Population Pyknosed Nuclei (%): 3%
  Population Tubulin-Different-Phenotype (%): 12%
  Total Cell Count: 411
[11]
  Population Apoptotic (%): 100%
  Population Fragmented Nuclei (%): 34%
  Population Healthy Nuclei (%): 56%
  Population Hoechst High Intensity Objects (%): 11%
  Population Membrane Permeable-Phenotype (%): 0%
  Population Mitochondria Different-Phenotype (%): 100%
  Population Mitotic Cells (%): 0%
  Population Normal (%): 88%
  Population Pyknosed Nuclei (%): 9%
  Population Tubulin-Different-Phenotype (%): 88%
  Total Cell Count: 318
[12]
  Population Apoptotic (%): 66%
  Population Fragmented Nuclei (%): 52%
  Population Healthy Nuclei (%): 46%
  Population Hoechst High Intensity Objects (%): 5%
  Population Mitochondria Different-Phenotype (%): 99%
  Population Mitotic Cells (%): 33%
  Population Normal (%): 94%
  Population Pyknosed Nuclei (%): 1%
  Population Tubulin-Different-Phenotype (%): 89%
  Total Cell Count: 272
